Paper PMC11807182 (Scientific Reports, 2025)

Tests used:
[1] = tested on: S. mansoni adult worms; details: read-out: EC50 for S. mansoni adult worms; cited from earlier work
[2] = tested on: Caenorhabditis elegans; test: Lethal toxicity assay in C. elegans; assay type: in vivo; details: L4-stage larvae, Bristol N2 strain, 24 h, 21 °C
Outline: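 C. elegans Bristol N2 was grown on NGM plates seeded with E. coli OP50. Synchronized L4 larvae, 60/well in M9 medium, were exposed to test compound starting at 1,000 µM, with ivermectin reference and 1% DMSO negative control. Viability was scored by movement after 24 h at 21 °C. Triplicate; LD50 from sigmoidal dose-response curves.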

[3] = tested on: Schistosoma mansoni adult worms; test: In vitro assay with adult S. mansoni; assay type: cell-based; details: concentrations starting from 50 µM, up to 72 h
Outline: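 S. mansoni (Belo Horizonte strain) adults were perfused from the hepatic portal vein of Swiss mice 49 days post-infection. One worm pair/well in RPMI 1640 with 10% FBS, penicillin and streptomycin; test compound starting at 50 µM, with praziquantel, metal salts and 1% DMSO controls; 37 °C, 5% CO₂, up to 72 h. Viability by inverted microscope at 0, 24, 48 and 72 h; death meant no movement ≥1 min after gentle stimulation. Triplicate; EC50 by sigmoidal fit.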

[4] = tested on: Angiostrongylus cantonensis L1 larvae; test: In vitro assay with A. cantonensis L1 larvae; assay type: cell-based; details: for activity against A. cantonensis: L1 larvae, concentrations starting from 50 µM, 24 h
Outline: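 A. cantonensis (NPDN-AC strain, cycled through B. glabrata and Wistar rats) L1 larvae were recovered from rat feces by the Rugai technique and washed in RPMI 1640 with antibiotics. About 100 larvae/well were exposed to test compound starting at 50 µM at 21 °C, with drug-free medium, metal salt and 1% DMSO controls. Viability was checked microscopically at 0 and 24 h; efficacy meant ≥60% larvae immobile.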

For 2-oxopopulifolic acid methyl ester, the EC50 [1] is listed as 50 µM.

For CC1=CC(=O)CC2[C@]1(C)CC[C@@H](C)[C@]2(C)CCC(C)CC(=O)O (some centres unmarked) [2-oxopopulifolic acid], the EC50 [1] is listed as 50 µM.

For O=C1C(=O)c2cccnc2-c2ncccc21.O=C1C(=O)c2cccnc2-c2ncccc21.[Ag+].[O-][Cl+3]([O-])([O-])[O-] [Ag-phendione, [Ag(phendione)2](ClO4)], the “C. elegans LD50” value [2] was 167 µM.

In the case of O=[N+]([O-])[O-].[Ag+] [AgNO₃], the antischistosomal activity [3] is reported as “no antischistosomal activity” and the “activity against A. cantonensis” value [4] is reported as “no activity”.

In the case of O.O.O.O.O.O.O.O.O=C1C(=O)c2cccnc2-c2ncccc21.O=C1C(=O)c2cccnc2-c2ncccc21.O=C1C(=O)c2cccnc2-c2ncccc21.[Cu+2].[O-][Cl+3]([O-])([O-])[O-].[O-][Cl+3]([O-])([O-])[O-] [Cu-phendione, [Cu(phendione)3](ClO4)2·8H2O], the “C. elegans LD50” value [2] is reported as 280 µM.

With O.O.O.O.O.O=S(=O)([O-])[O-].[Cu+2] [CuSO₄·5 H₂O] the antischistosomal activity [3] was “no antischistosomal activity” and the “activity against A. cantonensis” value [4] was “no activity”.

In the case of O=C1C(=O)c2cccnc2-c2ncccc21 [Phendione, 1,10-phenanthroline-5,6-dione], the “larval motility compared to the control group” value ([4]; A. cantonensis L1 larvae) is reported as “significantly reduced” and the “C. elegans LD50” value [2] is reported as 719 µM.

For Cc1ccc(C(C)C)cc1O [carvacrol], the EC50 [1] is given as 56.8 µM.

For CC(=O)Oc1cc(C(C)C)ccc1C [carvacryl acetate], the EC50 [1] is given as 42.2 µM.

In the case of C=C1C(=O)O[C@@H]2/C=C(\CO)CC/C=C(\C)C[C@H](OC(=O)C(=C)[C@@H](O)CO)[C@@H]12 [cnicin], the EC50 [1] is given as 50 µM.

For O=c1c(O)c(-c2ccc(O)cc2)oc2cc(O)cc(O)c12 [kaempferol], the EC50 [1] is given as 81.8 µM.

In the case of C/C=C/c1cc(OC)c2c(c1)[C@H](C)[C@@H](c1ccc(O)c(OC)c1)O2 [licarin A], the EC50 [1] is given as 30 µM.

In the case of C=CC(C)(C)c1cc(/C=C/C(=O)c2ccc(O)cc2)c(OC)cc1O [licochalcone A], the EC50 [1] is given as 50 µM.

In the case of Ivermectin, the “C. elegans LD50” value [2] is reported as 4.1 µM.
